In ChEMBL document CHEMBL1137710, “Synthesis and in vitro antitumor activity of new quinoxaline derivatives” (2009):

What was measured:
Format in all cases: functional
RXF 393 = experiment: Growth inhibition of human RXF393 cells after 48 hrs by sulforhodamine B assay; settings: RXF 393, 48 h
How it was run: (§1)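 NCI 60-human-tumor-cell-line panel, with compounds tested over a 5-log dose range. Values are taken from dose-response curves as log10 molar concentrations: GI50 is 50% net growth inhibition, TGI is total growth inhibition, and LC50 is 50% net cell death.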

DU-145 = experiment: Growth inhibition of human DU145 cells after 48 hrs by sulforhodamine B assay; settings: DU-145, 48 h; how it was run: as §1
M14 = experiment: Growth inhibition of human M14 cells after 48 hrs by sulforhodamine B assay; settings: M14, 48 h; how it was run: as §1
NCI-H23 = experiment: Growth inhibition of human NCI-H23 cells after 48 hrs by sulforhodamine B assay; settings: NCI-H23, 48 h; how it was run: as §1
COLO 205 = experiment: Growth inhibition of human COLO205 cells after 48 hrs by sulforhodamine B assay; settings: COLO 205, 48 h; how it was run: as §1
MCF7 = experiment: Anticancer activity against human MCF7 cells assessed as cell growth at 100 uM after 48 hrs by sulforhodamine B assay; settings: MCF7, 48 h, read-out: Activity
A549 = experiment: Growth inhibition of human A549 cells after 48 hrs by sulforhodamine B assay; settings: A549, 48 h; how it was run: as §1
[1] = Growth inhibition of human […] cells after 48 hrs by sulforhodamine B assay; how it was run: as §1
786-0 = experiment: Growth inhibition of human 786-0 cells after 48 hrs by sulforhodamine B assay; settings: 786-0, 48 h; how it was run: as §1
KM12 = experiment: Growth inhibition of human KM12 cells after 48 hrs by sulforhodamine B assay; settings: KM12, 48 h; how it was run: as §1
SF-295 = experiment: Growth inhibition of human SF295 cells after 48 hrs by sulforhodamine B assay; settings: SF-295, 48 h; how it was run: as §1
U-251 = experiment: Growth inhibition of human U251 cells after 48 hrs by sulforhodamine B assay; settings: U-251, 48 h
How it was run: (§2)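 Run in the NCI 60-human-tumour-cell-line panel, tested over a 5-log dose range. Dose–response curves gave three values per cell line, each as a log10 molar concentration: GI50 (50% inhibition of net cell growth), TGI (total inhibition of net growth) and LC50 (50% net cell death). The mean graph midpoint is the arithmetic mean over all lines, with insensitive lines entered at the highest concentration tested.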

CAKI-1 = experiment: Growth inhibition of human Caki1 cells after 48 hrs by sulforhodamine B assay; settings: CAKI-1, 48 h; how it was run: as §1
MDA-MB-231 = experiment: Growth inhibition of human MDA-MB-231 cells after 48 hrs by sulforhodamine B assay; settings: MDA-MB-231, 48 h; how it was run: as §1
MDA-MB-435 = experiment: Growth inhibition of human MDA-MB-435 cells after 48 hrs by sulforhodamine B assay; settings: MDA-MB-435, 48 h; how it was run: as §1
PC-3 = experiment: Growth inhibition of human PC3 cells after 48 hrs by sulforhodamine B assay; settings: PC-3, 48 h; how it was run: as §1
OVCAR-8 = experiment: Growth inhibition of human OVCAR8 cells after 48 hrs by sulforhodamine B assay; settings: OVCAR-8, 48 h; how it was run: as §1
SK-OV-3 = experiment: Growth inhibition of human SKOV3 cells after 48 hrs by sulforhodamine B assay; settings: SK-OV-3, 48 h; how it was run: as §1
LOX IMVI = experiment: Growth inhibition of human LOXIMVI cells after 48 hrs by sulforhodamine B assay; how it was run: as §1
SW-620 = experiment: Growth inhibition of human SW620 cells after 48 hrs by sulforhodamine B assay; settings: SW-620, 48 h; how it was run: as §2
[2] = Growth inhibition of human Hs 578T cells after 48 hrs by sulforhodamine B assay; how it was run: as §1
SF-268 = experiment: Anticancer activity against human SF268 cells assessed as cell growth at 100 uM after 48 hrs by sulforhodamine B assay; settings: SF-268, 48 h, read-out: Activity
TK-10 = experiment: Growth inhibition of human TK10 cells after 48 hrs by sulforhodamine B assay; settings: TK-10, 48 h; how it was run: as §2
SR = experiment: Growth inhibition of human SR cells after 48 hrs by sulforhodamine B assay; how it was run: as §2
NCI-H460 = experiment: Growth inhibition of human NCI-H460 cells after 48 hrs by sulforhodamine B assay; settings: NCI-H460, 48 h; how it was run: as §1
NCI/ADR-RES = experiment: Growth inhibition of human NCI/ADR-RES cells after 48 hrs by sulforhodamine B assay; how it was run: as §1
HCT-116 = experiment: Growth inhibition of human HCT116 cells after 48 hrs by sulforhodamine B assay; settings: HCT-116, 48 h; how it was run: as §1
OVCAR-5 = experiment: Growth inhibition of human OVCAR5 cells after 48 hrs by sulforhodamine B assay; settings: OVCAR-5, 48 h; how it was run: as §1
SNB-19 = experiment: Growth inhibition of human SNB19 cells after 48 hrs by sulforhodamine B assay; settings: SNB-19, 48 h; how it was run: as §2
[3] = read-out: pLC50 (the source's name) (converted)

## Nc1cc(N)c2nc(-c3ccccc3)c(Sc3ccc(F)cc3)nc2c1
RXF 393
  GI50: > 100 µM
RXF 393; [3]
  CC50: > 100 µM
RXF 393; read-out: pTGI (converted)
  TGI: > 100 µM
DU-145
  GI50: > 100 µM
DU-145; [3]
  CC50: > 100 µM
DU-145; read-out: pTGI (converted)
  TGI: > 100 µM
M14
  GI50: 15.8 µM
M14; [3]
  CC50: 58.9 µM
M14; read-out: pTGI (converted)
  TGI: 30.9 µM
NCI-H23
  GI50: 19.1 µM
  LC50 (50% net cell kill concentration): 81.3 µM
NCI-H23; read-out: pTGI (converted)
  TGI: 39.8 µM
COLO 205
  GI50: 21.9 µM
  LC50 (50% net cell kill): > 100 µM
COLO 205; read-out: pTGI (converted)
  TGI: 47.9 µM
MCF7
  growth at 100 µM: 7%
A549
  GI50: 13.5 µM
  LC50: 70.8 µM
A549; read-out: pTGI (converted)
  TGI: 30.9 µM
[1]
  GI50: 28.2 µM
  LC50: > 100 µM
[1]; read-out: pTGI (converted)
  TGI: 81.3 µM
786-0
  GI50: > 100 µM
786-0; [3]
  CC50: > 100 µM
786-0; read-out: pTGI (converted)
  TGI: > 100 µM
KM12
  GI50: 20.9 µM
  LC50 (50% net cell kill): > 100 µM
KM12; read-out: pTGI (converted)
  TGI: 49 µM
SF-295
  GI50: 13.8 µM
  LC50 (50% net cell kill): 64.6 µM
SF-295; read-out: pTGI (converted)
  TGI: 30.2 µM
U-251
  GI50: 16.2 µM
  LC50 (50% net cell kill): 61.7 µM
U-251; read-out: pTGI (converted)
  TGI: 31.6 µM
CAKI-1
  GI50: > 100 µM
CAKI-1; [3]
  CC50: > 100 µM
CAKI-1; read-out: pTGI (converted)
  TGI: > 100 µM
MDA-MB-231
  GI50: 17.4 µM
MDA-MB-231; [3]
  CC50: 83.2 µM
MDA-MB-231; read-out: pTGI (converted)
  TGI: 38 µM
MDA-MB-435
  GI50: 16.2 µM
MDA-MB-435; [3]
  CC50: 66.1 µM
MDA-MB-435; read-out: pTGI (converted)
  TGI: 33.1 µM
PC-3
  GI50: > 100 µM
PC-3; [3]
  CC50: > 100 µM
PC-3; read-out: pTGI (converted)
  TGI: > 100 µM
OVCAR-8
  GI50: 16.6 µM
OVCAR-8; [3]
  CC50: 72.4 µM
OVCAR-8; read-out: pTGI (converted)
  TGI: 34.7 µM
SK-OV-3
  GI50: 15.8 µM
SK-OV-3; [3]
  CC50: 63.1 µM
SK-OV-3; read-out: pTGI (converted)
  TGI: 31.6 µM
LOX IMVI
  GI50: 22.9 µM
  LC50: 74.1 µM
LOX IMVI; read-out: pTGI (converted)
  TGI: 40.7 µM
SW-620
  GI50: 22.9 µM
SW-620; [3]
  CC50: > 100 µM
SW-620; read-out: pTGI (converted)
  TGI: 50.1 µM
[2]
  GI50: 26.9 µM
[2]; [3]
  CC50: > 100 µM
[2]; read-out: pTGI (converted)
  TGI: 61.7 µM
SF-268
  growth at 100 µM: 0%
TK-10
  GI50: > 100 µM
TK-10; [3]
  CC50: > 100 µM
TK-10; read-out: pTGI (converted)
  TGI: > 100 µM
SR
  GI50: 35.5 µM
  LC50 (concentration giving 50% net cell death): > 100 µM
SR; read-out: pTGI (converted)
  TGI: > 100 µM
NCI-H460
  GI50: 21.9 µM
  LC50 (50% net cell kill): > 100 µM
NCI-H460; read-out: pTGI (converted)
  TGI: 66.1 µM
NCI/ADR-RES
  GI50: 16.6 µM
NCI/ADR-RES; [3]
  CC50: 72.4 µM
NCI/ADR-RES; read-out: pTGI (converted)
  TGI: 34.7 µM
HCT-116
  GI50: 14.8 µM
  LC50 (concentration causing 50% net cell death): 55 µM
HCT-116; read-out: pTGI (converted)
  TGI: 28.2 µM
OVCAR-5
  GI50: 19.1 µM
OVCAR-5; [3]
  CC50: > 100 µM
OVCAR-5; read-out: pTGI (converted)
  TGI: 45.7 µM
SNB-19
  GI50: 20 µM
  LC50: 87.1 µM
SNB-19; read-out: pTGI (converted)
  TGI: 41.7 µM
